Source: article PMC5884119 (Journal of medicinal chemistry, 2017)
≈ marks a conversion by molar mass, not a printed value.

Experiments:
[1] = system: panel of Gram-positive and Gram-negative bacteria; assay: Antimicrobial activity against the whole panel; format: cell-based; conditions: for antimicrobial activity against the tested strains (in words): statement in text over the panel of strains; for MIC: read-out: MICs across the tested strains
[2] = system: P. aeruginosa (ATCC 27853); assay: MIC against P. aeruginosa; format: cell-based, Pseudomonas aeruginosa
Hemolytic activity = format: cell-based
[3] = system: ovarian cancer cells (C13); assay: Cytotoxicity toward ovarian cancer cells; format: cell-based
E. coli [4] = assay: Fluorescence microscopy; format: cell-based, Escherichia coli
Method in brief: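 Test compound at 5 µg/mL applied to E. coli for 2 h, with untreated cells as controls. Cells stained with DAPI or with propidium iodide, a membrane-impermeant DNA intercalator that fluoresces red only when membranes are disrupted. Membrane damage assessed by fluorescence microscopy.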

MRSA [5] = assay: Drug resistance study; format: cell-based, Staphylococcus aureus; conditions: incubated at half of MIC overnight, after 14 passages
E. coli [6] = assay: Time-kill study, E. coli; format: cell-based, Escherichia coli
[7] = system: MRSA-induced lung inflammation; assay: Rat MRSA pneumonia model, lung pathology; format: in vivo
Method in brief: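 Rats (n = 6 per group) inoculated intratracheally with 100 µL MRSA suspension. After 24 h (day 0), test compound 10 mg/kg given by intravenous tail-vein injection. Lung bacterial counts taken on days 3 and 5. Lung inflammation assessed by hematoxylin and eosin staining of lung tissue.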

MRSA [8] = assay: Fluorescence microscopy; format: cell-based, Staphylococcus aureus
MRSA [9] = assay: Time-kill study, MRSA; format: cell-based, Staphylococcus aureus
Pseudomonas aeruginosa = conditions: cited from earlier work
[10] = even at 100 µg/mL, same experiment (Figure S2)

CCCCCCCCCC(=O)N[C@@H](CCCCN)CN1CC(=O)N(CC)C1=O [Compound 1, (S)-N-(6-Amino-1-(3-ethyl-2,4-dioxoimidazolidin-1-yl)hexan-2-yl)decanamide]
antimicrobial activity against the tested strains (in words) [1]: did not exhibit any activity

CCCCCCCCCCCCCCCC(=O)N[C@@H](CCCCN)CN1CC(=O)N(CC)C1=O [Compound 4, (S)-N-(6-Amino-1-(3-ethyl-2,4-dioxoimidazolidin-1-yl)hexan-2-yl)palmitamide]
activity toward P. aeruginosa (in words) [2]: abolished

CCCCCCCCCC(=O)N[C@@H](CCCCN)CN1CC(=O)N(CCCC)C1=O [Compound 5, (S)-N-(6-Amino-1-(3-butyl-2,4-dioxoimidazolidin-1-yl)hexan-2-yl)decanamide]
antimicrobial activity against the tested strains (in words) [1]: does not have any antimicrobial activity

CCCCCCCCCC(=O)N[C@@H](CCCCN)CN1CC(=O)N(C2CCCCC2)C1=O [Compound 9, (S)-N-(6-Amino-1-(3-cyclohexyl-2,4-dioxoimidazolidin-1-yl)-hexan-2-yl)decanamide]
antimicrobial activity against the tested strains (in words) [1]: starts to show activity toward a few bacterial strains

CCCCCCCCCC(=O)N[C@@H](CCCCN)CN1CC(=O)N(C23CC4CC(CC(C4)C2)C3)C1=O [Compound 13, N-((S)-1-(3-((3R,5R,7R)-Adamantan-1-yl)-2,4-dioxoimidazolidin-1-yl)-6-aminohexan-2-yl)decanamide]
antimicrobial activity against the tested strains (in words) [1]: decent activity across the panel of bacteria
HC50 (Hemolytic activity): 125 µg/mL

CCCCCCCCCCCC(=O)N[C@@H](CCCCN)CN1CC(=O)N(c2cccc(Cl)c2)C1=O [Compound 22, (S)-N-(6-Amino-1-(3-(3-chlorophenyl)-2,4-dioxoimidazolidin-1-yl)hexan-2-yl)dodecanamide]
IC50 [3]: 90 µg/mL (≈ 177 µM)
MIC [1]: < 1 µg/mL
membrane damage (DAPI and PI staining) (E. coli [4]; E. coli, 5 µg/mL, 2 h): damaged
MIC after serial passage (resistance development) (MRSA [5]): remained virtually unchanged
time to complete eradication (E. coli [6]; 4.0 µg/mL (4× MIC)): 60 min
time to complete eradication (E. coli [6]; 25 µg/mL): 30 min
time to complete eradication (E. coli [6]; 50 µg/mL): 30 min
lung inflammation (H&E staining) ([7]; day 3): only mild inflammation was observed
lung inflammation (H&E staining) ([7]; day 5): virtually matched normal conditions
membrane damage (DAPI and PI staining) (MRSA [8]; MRSA, 5 µg/mL, 2 h): damaged
time to complete eradication (MRSA [9]; 2.0 µg/mL (4× MIC)): 60 min
time to complete eradication (MRSA [9]; 25 µg/mL): 10 min

CCCCCCCCCCCC(=O)N[C@@H](Cc1ccccc1)CN1CC(=O)N(c2cccc(Cl)c2)C1=O [Compound 25, (S)-N-(1-(3-(3-Chlorophenyl)-2,4-dioxoimidazolidin-1-yl)-3-phenylpropan-2-yl)dodecanamide]
antimicrobial activity against the tested strains (in words) [1]: failed to show any antimicrobial activity

O=C1CN(/N=C/c2ccc([N+](=O)[O-])o2)C(=O)N1 [Compound 26, nitrofurantoin, reference compound]
MIC [1]: 6.25 to 25 µg/mL (≈ 26.2 to 105 µM)
membrane-disruption activity (E. coli [4]; [10]): did not show any membrane-disruption activity
activity toward P. aeruginosa (in words) [2]: failed to show any activity
membrane-disruption activity (MRSA [8]; [10]): did not show any membrane-disruption activity
not active up to (concentration) (Pseudomonas aeruginosa): > 100 µg/mL

CN[C@H](CC(C)C)C(=O)N[C@H]1C(=O)N[C@@H](CC(N)=O)C(=O)N[C@H]2C(=O)N[C@H]3C(=O)N[C@H](C(=O)N[C@H](C(=O)O)c4cc(O)cc(O)c4-c4cc3ccc4O)[C@H](O)c3ccc(c(Cl)c3)Oc3cc2cc(c3O[C@@H]2O[C@H](CO)[C@@H](O)[C@H](O)[C@H]2O[C@H]2C[C@](C)(N)[C@H](O)[C@H](C)O2)Oc2ccc(cc2Cl)[C@H]1O [vancomycin, reference compound]
lung inflammation (H&E staining) ([7]; day not given): some alleviation of this condition
